Screening data (PubChem BioAssay)
A selection: hits, their analogues and other compounds. The true share with any hit is near 2.6%.
RanGTP-Impb inh: inhibitors of RanGTP-importin-beta interaction, primary screen, biochemical, FRET, CFP-Ran, YFP-importin-beta, homogeneous. inhibition, % (no concentration beside the values). 300,000 compounds, 1.1% hits. cell-free CFP-Ran/YFP-importin-beta FRET ratio;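 active = more than half of the replicate wells show a fall in the fluorescence ratio signal beyond about 16%, limit read from the data, passing the limit was not always enough; inconclusive = exactly half of the replicate wells pass the set limit; inactive = fewer than half of replicates pass the limit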;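 note: 0% = DMSO wells and 100% = Ran loaded with GDP instead of GTP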
IMP-1 inhibitor: blocks Pseudomonas aeruginosa IMP-1 metallo-beta-lactamase. purified IMP-1, nitrocefin hydrolysis, epi-absorbance fluorescence. inhibition, % at 5.6 µM. 290,000 compounds, 0.45% hits. AID 1556;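 active = inhibition above the mean plus 3 SD of all compounds in the same screening run, cut at about 4.5% in these data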;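 note: 0% = IMP-1 with DMSO and 100% = DMSO wells lacking enzyme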
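Material – recombinant IMP-1 enzyme, purified · Amount – IMP-1 0.2 nM before substrate addition · Medium – HEPES buffer pH 7.1 with ZnSO4 and Brij 35 · Timing – 25 °C, 15 min preincubation, 25 min reaction · Measured by – plate fluorescence quenching by hydrolysis product, ex 480/em 530 nm · Read-out – percent enzyme inhibition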
Runt-CBFb FRET: Runt domain-CBFb interaction inhibition. Q01196+Q13951. Cerulean-Runt/Venus-CBFb FRET ratio 530/480, 1 h. inhibition, % at 20 µM. 220,000 compounds, 0.46% hits. AID 1496;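 active = inhibition over about 50% at 20 µM in the single-dose screen, limit read from the data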;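 note: 0% = DMSO wells and 100% = excess unlabeled CBFb competitor control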
Target sequence (Q01196 whole entry, looked up, the tested form may be a part): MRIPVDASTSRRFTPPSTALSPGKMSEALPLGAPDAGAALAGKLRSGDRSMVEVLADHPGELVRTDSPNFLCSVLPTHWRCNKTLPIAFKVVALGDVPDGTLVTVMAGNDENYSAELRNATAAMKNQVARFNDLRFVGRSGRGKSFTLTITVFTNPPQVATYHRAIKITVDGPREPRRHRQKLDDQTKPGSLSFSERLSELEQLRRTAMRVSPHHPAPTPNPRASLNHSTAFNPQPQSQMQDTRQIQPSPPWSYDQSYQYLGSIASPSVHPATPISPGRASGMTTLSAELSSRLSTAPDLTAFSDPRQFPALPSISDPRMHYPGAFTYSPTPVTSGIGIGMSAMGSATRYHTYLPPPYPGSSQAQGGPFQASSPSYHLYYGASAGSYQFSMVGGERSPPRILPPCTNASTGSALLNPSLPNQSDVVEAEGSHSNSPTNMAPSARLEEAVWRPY
Target sequence (Q13951 whole entry, looked up, the tested form may be a part): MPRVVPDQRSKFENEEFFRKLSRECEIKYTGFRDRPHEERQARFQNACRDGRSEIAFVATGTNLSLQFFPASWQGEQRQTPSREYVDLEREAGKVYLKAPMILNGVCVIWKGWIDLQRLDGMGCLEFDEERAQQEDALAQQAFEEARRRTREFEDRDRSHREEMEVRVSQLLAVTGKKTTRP
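Assay system: Cerulean-Runt domain / Medium: Tris 50 mM pH 7.5, KCl, K2SO4, 0.01% BSA / Timing: protein complex preformed 1 h, compound exposure 1 h, room temperature, dark / Measured by: FRET, excitation 422 nm, emission at 530 and 480 nm / Evaluation: loss of energy transfer signal / Control set: 5 µM unlabeled CBFb as full-inhibition high control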
VIM-2 inhibitor: inhibitors of Pseudomonas aeruginosa VIM-2 metallo-beta-lactamase | inhibition, % at 5.6 µM | purified VIM-2, nitrocefin hydrolysis, epi-absorbance fluorescence | 290,000 compounds, 0.89% hits;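 active = inhibition above the mean of all tested compounds plus 3 SD, cutoff set per screening run, cut at about 7.5% in these data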;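 note: red hydrolysis product quenches plate fluorescence so inhibitors raise well fluorescence; 0% = enzyme with DMSO and 100% = DMSO without enzyme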
Runt-SMMHC FRET: inhibitors of human RUNX1 Runt domain binding to CBFb-SMMHC; inhibition, % at 20 µM; Cerulean-Runt/Venus-CBFb-SMMHC FRET ratio 530/480, 1 h; 220,000 compounds, 0.74% hits; Q01196+Q13951; AID 1434;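 active = mean inhibition across duplicate retests at 20 µM reaching about 50%, limit read from the data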;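 note: 0% = DMSO wells and 100% = wells with excess untagged CBFb-SMMHC; inhibitors lower the FRET ratio by blocking Runt binding to CBFb-SMMHC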
An asterisk follows results filed as active; ? = inconclusive; . = no result shown.

SMILES	RanGTP-Impb inh	IMP-1 inhibitor	Runt-CBFb FRET	VIM-2 inhibitor	Runt-SMMHC FRET
Cc1cc(=O)oc2cc(OC(=O)c3ccccc3)ccc12	-0.2	1.2	4.5	1.6	2.5
CCCn1c(-c2ccc(OC)cc2)nc2c(=O)n(C)c(=O)[nH]c21	-0.2	-1.4	0.4	-3.6	-0.9
C#CCN1C(=O)S/C(=C\c2ccc(-c3ccc(C(=O)O)cc3C)o2)C1=O	?	-2.6	.	0.9	.
CCCCC(=O)Nc1nn(CC(C)C)c2nc3ccccc3cc12	29.2*	-2.7	21.9	-1.1	41.5
Cc1nn(-c2ccccc2)c2sc(C(=O)NNC(=O)COc3cccc4ccccc34)cc12	2.8	-2.4	-4.3	2.5	-3.0
COC(=O)C1=C(C)Nc2nc3ccccc3n2C1c1cc(OC)c(OC)c(OC)c1 (stereo not drawn)	2.5	-1.2	-4.2	-0.6	-5.0
COc1ccc(O)c(-c2[nH]ncc2C(=O)c2cccc(C)c2)c1	-8.5	5.1*	.	-1.3	.
Cc1[nH]c2ccccc2c1C(=O)C(=O)NC1CC(=O)N(c2ccc(F)cc2)C1 (stereo not drawn)	3.1	.	.	.	.
COCC(C)NC(=O)c1cccc([N+](=O)[O-])c1 (stereo not drawn)	6.6	0.3	-0.3	-0.3	1.7
COCCNC(=O)/C(C#N)=C/c1ccc(OC(=O)c2cccs2)c(OC)c1	0.6	-0.9	-1.5	5.5	1.0
Cc1cc(=O)oc2cc(OCC(=O)NCCN3CCOCC3)c(Cl)cc12	-2.5	-1.8	.	-0.2	.
Cc1cc(NS(=O)(=O)c2ccc(NC(=O)c3cc4c(=O)n5ccccc5nc4s3)cc2)nc(C)n1	7.5	-2.8	32.8	-2.5	74.1*
CN1C(=O)c2cccc3c(Cl)ccc(c23)C1=O	-0.6	-0.1	-2.9	0.4	-2.5
O=c1cc(-c2cccs2)oc2ccc(Cl)cc12	-2.5	0.2	-3.0	1.6	-5.4
Cc1cccn2c(=O)c3cc(C#N)c(=N)n(Cc4cccnc4)c3nc12	.	-2.0	.	-1.5	.
Cc1cccc(N/N=C(\C=N\N)C(=O)c2ccc(Br)cc2)c1	0.7	-1.3	-6.4	-4.5	-5.4
CCOC(=O)C1CCN(C(=O)c2cc3c(=O)n4ccccc4nc3s2)CC1	-0.6	-3.1	.	1.1	.
COc1ccc(Br)cc1C1NC(=O)c2c(sc3c2CCN(C)C3)N1 (stereo not drawn)	.	.	113*	.	65*
Cc1cc(C)cc(OCCn2nnc3ccccc32)c1	3.5	-0.9	.	0.6	.
CCN(CC)c1ccc2c(c1)OC(N)=C(C#N)C2c1cccnc1 (stereo not drawn)	-126.6	9.6*	.	6.1	-193.9
COc1ccc(CCN2C(=O)CC(C(C)c3ccccc3)C2=O)cc1OC (stereo not drawn)	-0.4	23.6*	0.0	-0.7	4.2
Cc1cc(=O)n2c3ccccc3n(CC(O)CN3CCCC3)c2c1C#N (stereo not drawn)	1.6	-2.9	-2.4	5.0	-6.3
O=c1/c(=C/c2ccccn2)sc2n1CN(c1ccccc1)CN=2	0.7	-2.3	0.4	-3.7	1.1
N#Cc1c2ccccc2nc2ccccc12	18.2*	2.2	44.6	6.0	97.9*
CCO[C@@H]1OC(C(=O)NC2CC2)=C[C@H](C2CC2)[C@H]1CCCO	30.4*	.	-1.0	.	0.3
SMILES	RanGTP-Impb inh	IMP-1 inhibitor	Runt-CBFb FRET	VIM-2 inhibitor	Runt-SMMHC FRET
COC(=O)c1ccccc1NC(=O)c1sc(N)nc1C	.	-4.8	1.3	10.3*	1.3
CC(=O)c1ccc(N(CC(=O)NC2CCCC2)C(=O)c2csnn2)cc1	4.4	-1.9	.	-0.6	.
Cc1nc(N2CCN(C(=O)c3ccco3)CC2)c2oc3ccccc3c2n1	-1.6	.	-1.0	.	-1.6
C[C@H](NC(=O)c1nc[nH]c1C(=O)N[C@@H](CCCCNC(=O)OC(C)(C)C)C(=O)OC(C)(C)C)c1ccccc1	-3.7	.	-6.5	.	-1.9
COc1ccc(C(=O)/C=C2\Sc3ccccc3N2C)cc1	-1.5	-2.9	30.8	3.4	55.8*
CCN1CCN(C(=O)c2cc3c(=O)n4ccccc4nc3n2Cc2ccccc2)CC1	.	.	5.1	.	13.4
CCOC(=O)C1=C(C)OC(N)=C(C#N)C1c1ccc(O)c(OC)c1 (stereo not drawn)	-2.5	-3.0	4.6	-3.8	13.5
COc1ccc(-n2ncc3c2CC(C)(C)CC3NC(=O)c2ocnc2C)cc1 (stereo not drawn)	2.4	-3.0	.	-3.2	.
Cc1cc2ccccc2n2c(SCC(=O)N3CCOCC3)nnc12	-2.6	-3.6	1.4	8.0*	2.3
N#CC1=C(N)Oc2cc(N)ccc2C1c1ccccc1Cl (stereo not drawn)	133.0*	1.1	.	-0.2	.
COc1ccc(C2N(c3ccccc3)C(=O)C2(F)F)cc1OC (stereo not drawn)	?	-3.4	.	-2.6	.
Cc1ccc(-c2nc3cnccn3c2Nc2c(C)cccc2C)o1	46.7*	-6.2	-2.8	-5.5	-47.3
O=C(O)CCNC(=O)/C(=C\c1ccco1)NC(=O)c1ccco1	-0.6	-1.4	.	-1.6	.
Cc1ccc(C)c(NC(=O)CN(C)C(=O)c2ccc3[nH]c4c(c3c2)CC(C)CC4)c1 (stereo not drawn)	25.8*	.	.	.	.
CC12CC3(C)CC(C)(C1)CC(C(=O)NCc1ccccn1)(C2)C3	34.5*	-1.0	-5.2	-2.9	-2.3
CCC(=O)N/C(N)=N/c1nc(C)c2cc(C)c(C)cc2n1	13.0	-1.3	-0.6	10.0*	-5.6
O=C(O)C1CSC2c3ccccc3C(=O)N12 (stereo not drawn)	?	10.5*	-1.3	-3.0	-6.1
Cc1cccn2c(=O)c3cc(C(=O)NC4CCS(=O)(=O)C4)n(Cc4ccccc4)c3nc12 (stereo not drawn)	?	-0.2	.	-0.6	.
COc1cc2cc[n+](Cc3ccc([N+](=O)[O-])cc3)cc2cc1OC	8.6	-0.7	.	-1.3	.
CCc1cccc(NC(=O)CCS(=O)(=O)c2ccc(Br)cc2)c1	4.0	9.8*	.	-0.8	.
COC(CSc1nc(N)c2c3c(sc2n1)CN(C)CC3)OC	6.9	-1.2	.	0.5	.
CC(C)(C)NC(=O)c1cc2c(ccc3ccccc32)oc1=O	6.3	1.4	.	2.4	.
CCCc1nc(SCC(=O)N2CCCCCC2)c2c(=O)n(C)c(=O)n(C)c2n1	-1.9	-1.1	.	3.6	.
O=C(NCCCN1CCOCC1)c1sc2cc(Cl)ccc2c1Cl	.	-2.7	1.4	-1.8	-0.1
N#CC1=C(S)N(c2ccccc2)C(c2ccc(-c3ccc(Cl)c(Cl)c3)o2)NC1=O (stereo not drawn)	1.4	5.2*	39.6	-1.9	4.3
O=C1N[C@H](C(=O)O)CS1	-4.3	.	.	.	.
Cc1ccc(S(=O)(=O)N2CCN(C(=O)CC3CCCC3)CC2)cc1	7.0	4.5*	0.3	3.4	1.7
COCCC(=O)N1CCCC(C(=O)c2ccc(C(F)(F)F)cc2)C1 (stereo not drawn)	3.6	-2.9	.	-1.9	.
CCOC(=O)CNC(=O)c1ccc2[nH]c3c(c2c1)CCCC3	18.1*	-1.9	8.3	1.2	12.9
COc1cccc(-c2nc(CS(=O)(=O)CC(=O)NC3CCCCCC3)c(C)o2)c1	1.0	-0.9	.	0.5	.
